The results in this text go back to ChEMBL document CHEMBL3112537, “A novel series of 6-substituted 3-(pyrrolidin-1-ylmethyl)chromen-2-ones as selective monoamine oxidase (MAO) A inhibitors” (Eur J Med Chem, 2014).

The nature of series [1]: Aqueous solubility of the compound in saline solution. It counts as physicochemical.
The target of series [2] is Sodium-dependent serotonin transporter (Homo sapiens) (UniProt P31645). In words: Displacement of [3H]-imipramine from human serotonin transporter at 1 uM relative to control. The method, boiled down: (§1)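 Competition binding run by a contract lab, read as % inhibition of control specific binding at a single test concentration. Radioligand per target: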
Series [3] addresses Histamine H1 receptor (Homo sapiens) (UniProt P35367). In words: Displacement of histamine from human histamine H1 receptor at 1 uM relative to control. In outline: as §1
Another series is filed under the species Homo sapiens. In words: Selectivity index, ratio of IC50 for human recombinant MAO-B to IC50 for human recombinant MAO-A. In outline:
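Selectivity index for MAO A = IC50(MAO B)/IC50(MAO A), with both human isoforms assayed against kynuramine substrate.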

Series [4] addresses Sodium-dependent dopamine transporter (Homo sapiens) (UniProt Q01959). Nature of the series: Displacement of [3H]BTCP from human dopamine transporter at 1 uM relative to control. In outline: as §1
For orientation: Loss of bound radioactivity is the signal in a displacement assay; it reports binding, not function.

The target in series [5] is Sodium-dependent noradrenaline transporter (Homo sapiens) (UniProt P23975). Nature of the series: Displacement of [3H]-nisoxetin from human norepinephrine transporter at 1 uM relative to control. In outline: as §1
For series [6], the target named is T1, 5-hydroxytryptamine receptor 1A (Homo sapiens) (UniProt P08908).
T1 sequence (whole entry): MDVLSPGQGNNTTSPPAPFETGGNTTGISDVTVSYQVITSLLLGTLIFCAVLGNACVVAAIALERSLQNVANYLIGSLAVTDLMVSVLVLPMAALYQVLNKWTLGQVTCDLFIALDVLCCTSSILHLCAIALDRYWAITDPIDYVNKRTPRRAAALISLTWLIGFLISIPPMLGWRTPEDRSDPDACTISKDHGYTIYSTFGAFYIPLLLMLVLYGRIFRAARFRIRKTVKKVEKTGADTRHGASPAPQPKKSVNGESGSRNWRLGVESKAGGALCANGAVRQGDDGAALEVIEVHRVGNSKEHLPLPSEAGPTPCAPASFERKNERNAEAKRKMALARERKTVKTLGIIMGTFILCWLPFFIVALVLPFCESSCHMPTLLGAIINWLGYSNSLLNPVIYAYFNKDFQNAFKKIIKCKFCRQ
Nature of the series: Displacement of [3H]8-OH-DPAT from human 5-HT1A receptor at 1 uM relative to control. The method, boiled down: as §1

The target of series [7] is Adrenergic receptor alpha-2 (Rattus norvegicus) (UniProt P22086+P19328+P22909). In words: Displacement of [3H]-RX-821002 from rat alpha-2 adrenergic receptor at 1 uM relative to control. In outline:
as §1

Series [8] has as its target 5-hydroxytryptamine receptor 2A (Homo sapiens) (UniProt P28223). In words: Displacement of [3H]-ketanserin from human 5-HT2A receptor at 1 uM relative to control. In outline: as §1
For series [9], the target named is T2, Adrenergic receptor alpha-1 (Rattus norvegicus) (UniProt P15823+P23944+P43140). In words: Displacement of [3H]-prazosin from rat alpha-1 adrenergic receptor at 1 uM relative to control. In outline: as §1
Series [10] relates to Rattus norvegicus. In words: In vivo inhibition of MAO-A in Sprague-Dawley rat assessed as 3-methoxytyramine level in brain striatum at 100 umol/kg, sc after 1 hr by HPLC/EC analysis relative to control. On the set-up: scale not given: the % may be the effect or the level left. It counts as functional. The method, boiled down: (§2)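 Freely moving rats dosed subcutaneously and sacrificed 1 h later. Striatal DOPAC, 3-MT and 5-HIAA were measured post mortem and expressed as % of saline control (n = 4). Significance was by Student's t-test, P < 0.05.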

For series [11], the system named is Rattus norvegicus. Nature of the series: In vivo inhibition of MAO-A in Sprague-Dawley rat assessed as 5-hydroxyindoleacetic acid in brain striatum at 100 umol/kg, sc after 1 hr by HPLC/EC analysis relative to control. It counts as functional. On the set-up: scale not given: the % may be the effect or the level left. In outline:
as §2

Series [12] relates to Rattus norvegicus. In words: In vivo inhibition of MAO-A in Sprague-Dawley rat assessed as 3,4-dihydroxyphenylacetic acid level in brain striatum at 100 umol/kg, sc after 1 hr by HPLC/EC analysis relative to control. It counts as functional. More on the design: scale not given: the % may be the effect or the level left. In outline:
as §2

The next series has as its target D(2) dopamine receptor (Homo sapiens, UniProt P14416). In words: Antagonist activity at dopamine D2 receptor (unknown origin) expressed in HEK cells co-expressing Gqi5 assessed as inhibition of dopamine-induced effect by FLIPR assay. It is filed as cell-based, HEK293.
The target in series [13] is T3, Amine oxidase [flavin-containing] B (Homo sapiens, UniProt P27338).
T3 sequence (P27338 whole entry): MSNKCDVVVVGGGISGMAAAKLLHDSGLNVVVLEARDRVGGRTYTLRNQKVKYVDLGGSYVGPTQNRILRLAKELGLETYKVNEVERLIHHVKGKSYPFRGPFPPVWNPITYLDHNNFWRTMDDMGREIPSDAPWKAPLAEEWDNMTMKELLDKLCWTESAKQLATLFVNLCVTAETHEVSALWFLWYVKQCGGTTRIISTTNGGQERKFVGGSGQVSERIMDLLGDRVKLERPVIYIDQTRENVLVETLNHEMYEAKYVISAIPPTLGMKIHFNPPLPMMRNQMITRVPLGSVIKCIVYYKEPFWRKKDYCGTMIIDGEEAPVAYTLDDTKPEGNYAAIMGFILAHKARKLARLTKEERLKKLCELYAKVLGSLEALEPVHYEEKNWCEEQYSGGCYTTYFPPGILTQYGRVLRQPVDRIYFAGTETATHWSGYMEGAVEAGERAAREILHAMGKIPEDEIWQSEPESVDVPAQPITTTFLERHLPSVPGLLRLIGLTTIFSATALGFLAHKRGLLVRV
In words: Inhibition of human recombinant MAO-B assessed as kynuramine oxidation to 4-hydroxyquinoline after 40 mins by LC-MS/MS analysis. In outline:
(§3)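 Human MAO A and MAO B inhibition using kynuramine as a mixed substrate for both isoforms. IC50 is given as the mean ± SE of duplicate determinations.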

In series [14] the target is T4, Amine oxidase [flavin-containing] A (Homo sapiens, UniProt P21397).
T4 sequence (P21397 whole entry): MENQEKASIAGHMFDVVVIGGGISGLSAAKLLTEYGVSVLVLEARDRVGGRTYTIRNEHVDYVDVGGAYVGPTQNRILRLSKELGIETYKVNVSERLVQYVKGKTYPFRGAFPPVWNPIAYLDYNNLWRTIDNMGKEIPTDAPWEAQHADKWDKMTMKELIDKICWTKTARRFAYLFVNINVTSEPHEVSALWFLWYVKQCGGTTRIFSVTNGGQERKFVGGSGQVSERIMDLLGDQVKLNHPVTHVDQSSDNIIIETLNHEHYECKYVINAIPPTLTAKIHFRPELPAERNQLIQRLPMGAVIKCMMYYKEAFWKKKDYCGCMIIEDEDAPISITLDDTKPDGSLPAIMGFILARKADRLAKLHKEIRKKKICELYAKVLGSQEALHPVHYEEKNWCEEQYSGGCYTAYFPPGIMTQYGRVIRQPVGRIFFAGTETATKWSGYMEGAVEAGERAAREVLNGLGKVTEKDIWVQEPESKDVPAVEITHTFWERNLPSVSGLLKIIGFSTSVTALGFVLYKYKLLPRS
In words: Inhibition of human recombinant MAO-A assessed as kynuramine oxidation to 4-hydroxyquinoline after 40 mins by LC-MS/MS analysis. In outline: as §3

Series [15] concerns the target Sodium-dependent serotonin transporter (Homo sapiens) (UniProt P31645). In words: Displacement of [3H]-imipramine from human serotonin transporter at 10 uM relative to control. The method, boiled down: as §1
Series [16] has as its system Rattus norvegicus. In words: In vivo inhibition of MAO-A in Sprague-Dawley rat assessed as decrease in 3,4-dihydroxyphenylacetic acid level in brain striatum at 43 umol/kg, sc up to 2 hrs by microdialysis method. It counts as functional, organism-based. The method, boiled down: (§4)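 Single subcutaneous dose to freely moving rats. Striatal DOPAC and 3-MT were sampled by microdialysis and measured by HPLC/EC over 2 h after dosing at time 0. Levels are expressed as % of saline control (n = 1–2).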

Series [17] addresses T2, Adrenergic receptor alpha-1 (Rattus norvegicus). Nature of the series: Displacement of [3H]-prazosin from rat alpha-1 adrenergic receptor at 10 uM relative to control. In outline:
as §1

The subject of series [18] is Rattus norvegicus. In words: In vivo inhibition of MAO-A in Sprague-Dawley rat assessed as increase in 3-methoxytyramine level in brain striatum at 43 umol/kg, sc up to 2 hrs by microdialysis method. It is filed as functional, organism-based. In outline:
as §4

A short description of series [19]: Metabolic stability in rat liver microsomes assessed as compound remaining at 5 uM after 60 mins by LC-MS/MS analysis. It is filed as ADME. The conditions noted are these: read-out: Stability. In outline:
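Incubation with rat liver microsomes, read as % of compound remaining after 60 min.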

Broadly, the solubility is the concentration that dissolves in the medium under given conditions. One may read the inhibition as the drop in the measured response relative to a control, in per cent. What is called pIC50 is the negative decadic logarithm of the IC50, by convention in mol/L.

pIC50: −log10 of the molar value. Active and inactive are the calls of the source. The calls are words filed in the database; no cut-off is given here.

Chain of D(2) dopamine receptor (P14416 whole entry): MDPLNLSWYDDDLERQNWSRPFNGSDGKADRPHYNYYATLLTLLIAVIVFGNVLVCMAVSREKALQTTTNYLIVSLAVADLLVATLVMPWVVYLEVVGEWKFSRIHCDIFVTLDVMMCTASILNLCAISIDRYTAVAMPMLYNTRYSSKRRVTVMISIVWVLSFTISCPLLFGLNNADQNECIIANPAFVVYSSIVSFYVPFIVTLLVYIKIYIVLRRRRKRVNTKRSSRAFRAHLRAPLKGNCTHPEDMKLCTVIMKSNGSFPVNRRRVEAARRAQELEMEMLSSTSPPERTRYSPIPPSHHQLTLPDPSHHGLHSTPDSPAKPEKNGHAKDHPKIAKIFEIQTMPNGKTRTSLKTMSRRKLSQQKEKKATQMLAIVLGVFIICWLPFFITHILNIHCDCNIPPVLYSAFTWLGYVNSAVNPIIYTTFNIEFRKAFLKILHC
Chain of Sodium-dependent noradrenaline transporter (Homo sapiens) (P23975 whole entry): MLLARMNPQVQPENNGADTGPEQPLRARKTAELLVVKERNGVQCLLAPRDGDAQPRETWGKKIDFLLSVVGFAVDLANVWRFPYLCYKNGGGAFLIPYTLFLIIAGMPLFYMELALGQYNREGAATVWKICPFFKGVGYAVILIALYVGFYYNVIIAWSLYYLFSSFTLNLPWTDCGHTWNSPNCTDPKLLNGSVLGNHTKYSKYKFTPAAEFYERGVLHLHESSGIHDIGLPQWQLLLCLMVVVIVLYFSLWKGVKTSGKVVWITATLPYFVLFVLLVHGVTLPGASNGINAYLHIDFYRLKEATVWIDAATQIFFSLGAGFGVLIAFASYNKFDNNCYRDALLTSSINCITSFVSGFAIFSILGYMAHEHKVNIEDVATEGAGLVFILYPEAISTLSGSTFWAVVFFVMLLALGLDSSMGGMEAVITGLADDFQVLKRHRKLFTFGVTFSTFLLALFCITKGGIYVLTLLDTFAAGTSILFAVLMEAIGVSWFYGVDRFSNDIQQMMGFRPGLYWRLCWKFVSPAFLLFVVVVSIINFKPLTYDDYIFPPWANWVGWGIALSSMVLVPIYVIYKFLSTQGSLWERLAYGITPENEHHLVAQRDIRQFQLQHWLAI
Chain of 5-hydroxytryptamine receptor 2A (Homo sapiens) (P28223 whole entry): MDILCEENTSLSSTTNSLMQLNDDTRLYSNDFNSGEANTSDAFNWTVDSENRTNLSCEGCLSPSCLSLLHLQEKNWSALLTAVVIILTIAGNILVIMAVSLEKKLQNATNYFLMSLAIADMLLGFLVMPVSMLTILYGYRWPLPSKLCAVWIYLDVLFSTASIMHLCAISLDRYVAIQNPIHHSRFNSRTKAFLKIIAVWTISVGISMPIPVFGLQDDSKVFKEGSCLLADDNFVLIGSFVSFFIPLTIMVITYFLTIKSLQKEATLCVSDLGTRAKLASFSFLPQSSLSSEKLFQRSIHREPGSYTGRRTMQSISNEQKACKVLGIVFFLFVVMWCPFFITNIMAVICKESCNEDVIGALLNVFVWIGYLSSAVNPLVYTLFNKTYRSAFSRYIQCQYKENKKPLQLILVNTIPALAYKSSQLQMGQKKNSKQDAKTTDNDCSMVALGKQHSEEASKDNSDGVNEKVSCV
Chain of Sodium-dependent dopamine transporter (Homo sapiens) (Q01959 whole entry): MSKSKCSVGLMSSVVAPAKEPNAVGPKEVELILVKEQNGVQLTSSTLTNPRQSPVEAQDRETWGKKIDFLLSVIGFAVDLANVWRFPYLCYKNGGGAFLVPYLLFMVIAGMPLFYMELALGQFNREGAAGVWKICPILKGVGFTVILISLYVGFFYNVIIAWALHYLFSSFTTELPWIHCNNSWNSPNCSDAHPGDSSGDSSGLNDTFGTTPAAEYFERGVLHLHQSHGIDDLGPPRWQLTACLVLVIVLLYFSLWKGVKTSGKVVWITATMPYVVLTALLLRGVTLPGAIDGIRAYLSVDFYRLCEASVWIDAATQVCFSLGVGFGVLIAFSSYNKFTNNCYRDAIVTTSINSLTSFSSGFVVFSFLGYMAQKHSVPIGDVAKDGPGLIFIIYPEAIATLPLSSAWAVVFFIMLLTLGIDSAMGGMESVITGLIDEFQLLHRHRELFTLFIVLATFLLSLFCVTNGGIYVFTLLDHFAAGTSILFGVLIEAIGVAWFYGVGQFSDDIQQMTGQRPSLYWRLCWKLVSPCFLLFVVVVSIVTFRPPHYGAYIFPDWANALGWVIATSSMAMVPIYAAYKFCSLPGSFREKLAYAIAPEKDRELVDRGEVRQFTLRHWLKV
Chain of Sodium-dependent serotonin transporter (Homo sapiens) (P31645 whole entry, looked up): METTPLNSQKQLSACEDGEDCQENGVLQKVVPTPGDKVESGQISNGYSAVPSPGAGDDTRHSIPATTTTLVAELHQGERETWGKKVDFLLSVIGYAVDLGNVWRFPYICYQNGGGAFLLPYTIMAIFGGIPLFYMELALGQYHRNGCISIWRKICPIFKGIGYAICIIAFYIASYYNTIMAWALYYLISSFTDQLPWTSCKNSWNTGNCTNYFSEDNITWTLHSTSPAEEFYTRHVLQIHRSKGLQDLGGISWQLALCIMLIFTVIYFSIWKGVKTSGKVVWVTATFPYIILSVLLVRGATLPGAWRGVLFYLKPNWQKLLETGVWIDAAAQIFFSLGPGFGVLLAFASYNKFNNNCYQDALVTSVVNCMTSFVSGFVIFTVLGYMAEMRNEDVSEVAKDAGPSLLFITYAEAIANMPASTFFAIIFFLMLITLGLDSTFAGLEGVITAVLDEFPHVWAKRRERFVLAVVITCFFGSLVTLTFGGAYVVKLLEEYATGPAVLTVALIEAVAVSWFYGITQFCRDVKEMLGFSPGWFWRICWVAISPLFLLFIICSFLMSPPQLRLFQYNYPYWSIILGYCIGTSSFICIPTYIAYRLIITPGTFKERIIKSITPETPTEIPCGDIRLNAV
Chain of Histamine H1 receptor (Homo sapiens) (P35367 whole entry): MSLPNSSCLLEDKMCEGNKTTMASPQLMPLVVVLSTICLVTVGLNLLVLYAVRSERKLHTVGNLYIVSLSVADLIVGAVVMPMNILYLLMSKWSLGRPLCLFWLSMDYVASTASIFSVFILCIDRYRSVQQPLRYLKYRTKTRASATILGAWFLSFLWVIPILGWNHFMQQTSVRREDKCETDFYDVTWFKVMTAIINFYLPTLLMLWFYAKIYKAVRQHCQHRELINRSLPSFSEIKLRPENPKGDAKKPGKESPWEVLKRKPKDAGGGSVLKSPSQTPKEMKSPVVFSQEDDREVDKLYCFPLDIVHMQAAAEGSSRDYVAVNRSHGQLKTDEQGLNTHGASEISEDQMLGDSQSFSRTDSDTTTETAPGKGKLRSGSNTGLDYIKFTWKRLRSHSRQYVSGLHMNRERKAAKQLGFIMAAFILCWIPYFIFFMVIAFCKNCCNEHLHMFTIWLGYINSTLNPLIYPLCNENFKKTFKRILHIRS

For `Cl.O=c1oc2ccccc2cc1CN1CCCC1`, in [1], the solubility is > 5000 µg/mL.
On to `O=c1oc2ccc(C(F)(F)F)cc2cc1CN1CCCC1` [listing 1 of 2 here], for which the inhibition in series [2] was -4%; in series [3] it was 4%; in series [4] it was 8%; in series [5], 1%; in [6], 8%; in series [7] it was 20%. Besides, the values for the inhibition in series [8] and in [9] were 20% and 4%, respectively. Besides, in the series listed under Homo sapiens, the Ratio IC50 is > 11.8.
Turning to `O=c1oc2ccc([N+](=O)[O-])cc2cc1CN1CCCC1`, the figures for the Activity in the series with Rattus norvegicus [10], with Rattus norvegicus [11] and in the series with Rattus norvegicus [12] were 75%, 118% and 105%, respectively. Further, the negative logarithm of the IC50 (pIC50) on D(2) dopamine receptor was < 4.52; in series [13], < 4.00; in [14] it was < 4.00.
On to `CCCOc1ccc2oc(=O)c(CN3CCCC3)cc2c1`, for which the Ratio IC50 in the series listed under Homo sapiens came to 10.3. In addition, the figures for the pIC50 in series [13] and in series [14] were 4.65 and 5.67, respectively.
On to `COc1ccc2oc(=O)c(CN3CCCC3)cc2c1.Cl`, for which the solubility in series [1] is > 5000 µg/mL.
As for `COc1ccc2oc(=O)c(CN3CCCC3)cc2c1`, the values for the Activity in the series with Rattus norvegicus [10], in the series on Rattus norvegicus [11] and with Rattus norvegicus [12] were 129%, 90% and 65%, respectively. Moreover, the negative logarithm of the IC50 (pIC50) was < 4.52 at D(2) dopamine receptor, < 4.00 in series [13] and 5.35 in series [14].
In the case of `CCCNCc1cc2ccccc2oc1=O`, in the series filed under Homo sapiens, the Ratio IC50 stood at 3.6.
For the compound `Nc1ccc2oc(=O)c(CN3CCCC3)cc2c1`, the inhibition in series [15] is 1%; in series [3], 13%; in series [17], 4%; in series [4], 0%; in series [5], -2%; in series [6] it was 0%. Besides, the inhibition was 2% in [7] and -4% in [8]. Besides, the inhibition entry in the series with Rattus norvegicus [16] and in the series on Rattus norvegicus [18] was “Active” each time. In addition, the Ratio IC50 in the series filed under Homo sapiens is > 26.5.
Consider `N[C@@H]1C[C@H]1c1ccccc1.N[C@H]1C[C@@H]1c1ccccc1`, for which, in the series listed under Homo sapiens, the Ratio IC50 was 1.
In the case of `O=c1oc2ccc(OC(F)(F)F)cc2cc1CN1CCCC1`, the Ratio IC50 in the series listed under Homo sapiens is > 23.5. Moreover, the remaining at 1 h, 5 µM in [19] was 3%. Further, the results for the pIC50 (at D(2) dopamine receptor; in series [13]; in series [14]) were < 4.59, < 4.00 and 5.37, respectively.
With `O=c1oc2ccc(O)cc2cc1CN1CCCC1`, the Ratio IC50 in the series filed under Homo sapiens was > 68.
Consider `O=c1oc2ccc(C(F)(F)F)cc2cc1CN1CCCC1` [listing 2 of 2 here], for which the Activity in the series on Rattus norvegicus [10] is 88%; with Rattus norvegicus [11], 104%; in the series with Rattus norvegicus [12] it was 77%. Further, the pIC50 at D(2) dopamine receptor was < 4.52; in series [13], < 4.00; in series [14], 5.07.
